The subject of test [1] is Cryptococcus neoformans. Briefly: Antifungal activity against Cryptococcus neoformans. In kind it is functional. The procedure, abridged: (§1)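 In vitro MIC determination by standard agar method, cited from earlier work; fungal strains tested were Candida albicans, Fusarium oxysporum, Aspergillus flavus, Aspergillus niger and Cryptococcus neoformans, with miconazole and fluconazole run as reference standards.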

The next test has as its system Candida albicans. Briefly: Antifungal activity against Candida albicans. The class given is functional. Put shortly: as §1
The subject of test [2] is Fusarium oxysporum. The experiment in a line: Antifungal activity against Fusarium oxysporum. In kind it is functional. The procedure, abridged: as §1
Test [3] relates to Aspergillus flavus. Briefly: Antifungal activity against Aspergillus flavus. In kind it is functional. The procedure, abridged: as §1
The subject of test [4] is Aspergillus niger. The experiment in a line: Antifungal activity against Aspergillus niger. In kind it is functional. Put shortly:
as §1

For test [5], the system named is Cryptococcus neoformans. The experiment in a line: Antifungal activity against Cryptococcus neoformans up to 200 ug/ml. In kind it is functional, organism-based. The procedure, abridged: as §1
The subject of test [6] is Aspergillus niger. The experiment in a line: Antifungal activity against Aspergillus niger up to 200 ug/ml. The class given is functional, organism-based. Put shortly:
as §1

The subject of test [7] is Aspergillus flavus. The experiment in a line: Antifungal activity against Aspergillus flavus up to 200 ug/ml. The class given is functional, organism-based. Put shortly: as §1
Test [8] concerns Fusarium oxysporum. The experiment in a line: Antifungal activity against Fusarium oxysporum up to 200 ug/ml. The class given is functional, organism-based. Put shortly: as §1

In brackets after ≈: the same amount, converted by molar mass. Activity calls are given as the source filed them.

For `CCN1CCC(n2cc(-c3noc(-c4ccccc4)n3)nn2)CC1`, the MIC against Cryptococcus neoformans [1] was 150 µg/mL (≈ 462 µM); against Candida albicans, 90 µg/mL (≈ 277 µM); against Fusarium oxysporum [2] it was 100 µg/mL (≈ 308 µM); in the test with Aspergillus flavus [3], 35 µg/mL (≈ 108 µM); in the test on Aspergillus niger [4], 47.5 µg/mL (≈ 146 µM).

Consider `Clc1ccc(COC(Cn2ccnc2)c2ccc(Cl)cc2Cl)c(Cl)c1` (stereo not given) [MICONAZOLE], for which the MIC against Cryptococcus neoformans [1] is 25 µg/mL (≈ 60.1 µM); against Candida albicans it was 25 µg/mL (≈ 60.1 µM); against Fusarium oxysporum [2], 25 µg/mL (≈ 60.1 µM); with Aspergillus flavus [3] it was 12.5 µg/mL (≈ 30 µM); with Aspergillus niger [4], 12.5 µg/mL (≈ 30 µM).

Consider `Cc1ccc(S(=O)(=O)N2CCC(n3cc(-c4noc(-c5ccccc5)n4)nn3)CC2)cc1`, for which the MIC in the test on Cryptococcus neoformans [1] was 40 µg/mL (≈ 88.8 µM); in the test on Candida albicans, 60 µg/mL (≈ 133 µM); in the test with Fusarium oxysporum [2] it was 70 µg/mL (≈ 155 µM); in the test with Aspergillus flavus [3], 45 µg/mL (≈ 99.9 µM); with Aspergillus niger [4], 37.5 µg/mL (≈ 83.2 µM).

Consider `CN1CCC(n2cc(-c3noc(-c4ccc(Cl)cc4)n3)nn2)CC1`, for which the MIC in the test with Candida albicans was 35 µg/mL (≈ 102 µM); against Fusarium oxysporum [2], 50 µg/mL (≈ 145 µM); against Aspergillus flavus [3] it was 15 µg/mL (≈ 43.5 µM); in the test with Aspergillus niger [4] it was 15 µg/mL (≈ 43.5 µM). Also, the result in the test on Cryptococcus neoformans [5] was inactive.

On to `c1ccc(-c2nc(-c3cn(C4CCNCC4)nn3)no2)cc1`, for which the MIC in the test with Cryptococcus neoformans [1] was found to be 90 µg/mL (≈ 304 µM); with Candida albicans, 60 µg/mL (≈ 202 µM); with Fusarium oxysporum [2], 100 µg/mL (≈ 337 µM); in the test on Aspergillus flavus [3] it was 50 µg/mL (≈ 169 µM); in the test on Aspergillus niger [4], 100 µg/mL (≈ 337 µM).

As for `CCC(=O)N1CCC(n2cc(-c3noc(-c4ccccc4)n3)nn2)CC1`, the minimum inhibitory concentration (MIC) with Candida albicans was found to be 50 µg/mL (≈ 142 µM); against Fusarium oxysporum [2] it was 60 µg/mL (≈ 170 µM); with Aspergillus flavus [3], 30 µg/mL (≈ 85.1 µM). Besides, the result in the test with Cryptococcus neoformans [5] and with Aspergillus niger [6] was inactive.

For the compound `CC(=O)N1CCC(n2cc(-c3noc(-c4ccc(Cl)cc4)n3)nn2)CC1`, the MIC in the test on Candida albicans was found to be 40 µg/mL (≈ 107 µM); with Fusarium oxysporum [2] it was 30 µg/mL (≈ 80.5 µM); against Aspergillus flavus [3] it was 150 µg/mL (≈ 402 µM); in the test on Aspergillus niger [4], 70 µg/mL (≈ 188 µM). For the same compound, in the test on Cryptococcus neoformans [5], the outcome was inactive.

On to `CCC(=O)N1CCC(n2cc(-c3noc(-c4ccc(Cl)cc4)n3)nn2)CC1`, for which the MIC against Candida albicans came to 35 µg/mL (≈ 90.5 µM); against Fusarium oxysporum [2] it was 40 µg/mL (≈ 103 µM); against Aspergillus flavus [3] it was 30 µg/mL (≈ 77.6 µM); in the test with Aspergillus niger [4], 100 µg/mL (≈ 259 µM). Moreover, in the test on Cryptococcus neoformans [5], the outcome was inactive.

As for `CS(=O)(=O)N1CCC(n2cc(-c3noc(-c4ccccc4)n3)nn2)CC1`, the MIC against Cryptococcus neoformans [1] turned out to be 25 µg/mL (≈ 66.8 µM); in the test on Candida albicans, 50 µg/mL (≈ 134 µM); against Fusarium oxysporum [2], 30 µg/mL (≈ 80.1 µM); in the test on Aspergillus flavus [3], 40 µg/mL (≈ 107 µM); against Aspergillus niger [4], 40 µg/mL (≈ 107 µM).

`c1ccc(CN2CCC(n3cc(-c4noc(-c5ccccc5)n4)nn3)CC2)cc1`: the minimum inhibitory concentration (MIC) in the test with Cryptococcus neoformans [1] was found to be 70 µg/mL (≈ 181 µM); against Candida albicans, 50 µg/mL (≈ 129 µM); in the test on Fusarium oxysporum [2], 65 µg/mL (≈ 168 µM); against Aspergillus flavus [3], 50 µg/mL (≈ 129 µM); in the test with Aspergillus niger [4], 150 µg/mL (≈ 388 µM).

With `OC(Cn1cncn1)(Cn1cncn1)c1ccc(F)cc1F` [FLUCONAZOLE], the minimal inhibitory concentration (MIC) was 5 µg/mL (≈ 16.3 µM) in the test on Cryptococcus neoformans [1]; 5 µg/mL (≈ 16.3 µM) against Candida albicans; 5 µg/mL (≈ 16.3 µM) with Fusarium oxysporum [2]; 5 µg/mL (≈ 16.3 µM) against Aspergillus flavus [3]; 10 µg/mL (≈ 32.7 µM) in the test on Aspergillus niger [4].

As for `CC(=O)N1CCC(n2cc(-c3noc(-c4ccccc4)n3)nn2)CC1`, the minimal inhibitory concentration (MIC) against Candida albicans came to 35 µg/mL (≈ 103 µM); in the test on Fusarium oxysporum [2] it was 35 µg/mL (≈ 103 µM); against Aspergillus niger [4], 95 µg/mL (≈ 281 µM). Further, the outcome with Cryptococcus neoformans [5] and in the test on Aspergillus flavus [7] was inactive.

As to `CCCC(=O)N1CCC(n2cc(-c3noc(-c4ccccc4)n3)nn2)CC1`, the minimum inhibitory concentration (MIC) with Cryptococcus neoformans [1] was 150 µg/mL (≈ 409 µM); in the test on Candida albicans, 90 µg/mL (≈ 246 µM); with Fusarium oxysporum [2], 100 µg/mL (≈ 273 µM); against Aspergillus flavus [3], 35 µg/mL (≈ 95.5 µM); in the test with Aspergillus niger [4] it was 47.5 µg/mL (≈ 130 µM).

For `CN1CCC(n2cc(-c3noc(-c4ccccc4)n3)nn2)CC1`, the MIC with Candida albicans turned out to be 50 µg/mL (≈ 161 µM); against Fusarium oxysporum [2], 60 µg/mL (≈ 193 µM); with Aspergillus flavus [3], 30 µg/mL (≈ 96.7 µM). Also, the outcome with Cryptococcus neoformans [5] and with Aspergillus niger [6] was inactive.

For `CS(=O)(=O)N1CCC(n2cc(-c3noc(-c4ccc(Cl)cc4)n3)nn2)CC1`, the minimum inhibitory concentration (MIC) worked out at 40 µg/mL (≈ 97.8 µM) against Cryptococcus neoformans [1]; 30 µg/mL (≈ 73.4 µM) in the test with Candida albicans; 35 µg/mL (≈ 85.6 µM) in the test on Fusarium oxysporum [2]; 15 µg/mL (≈ 36.7 µM) with Aspergillus flavus [3]; 15 µg/mL (≈ 36.7 µM) in the test on Aspergillus niger [4].

Turning to `CCN1CCC(n2cc(-c3noc(-c4ccc(Cl)cc4)n3)nn2)CC1`, the minimal inhibitory concentration (MIC) against Cryptococcus neoformans [1] was 100 µg/mL (≈ 279 µM); with Candida albicans, 70 µg/mL (≈ 195 µM); against Fusarium oxysporum [2] it was 80 µg/mL (≈ 223 µM); against Aspergillus flavus [3], 35 µg/mL (≈ 97.5 µM); against Aspergillus niger [4], 40 µg/mL (≈ 111 µM).

For `O=C(c1ccccc1)N1CCC(n2cc(-c3noc(-c4ccccc4)n3)nn2)CC1`, the MIC worked out at 100 µg/mL (≈ 250 µM) in the test with Cryptococcus neoformans [1], 90 µg/mL (≈ 225 µM) in the test with Candida albicans and 65 µg/mL (≈ 162 µM) with Aspergillus flavus [3]. In addition, the result with Aspergillus niger [6] and with Fusarium oxysporum [8] was inactive.

Take `O=C(c1ccc(Cl)cc1)N1CCC(n2cc(-c3noc(-c4ccccc4)n3)nn2)CC1`: the minimum inhibitory concentration (MIC) turned out to be 45 µg/mL (≈ 103 µM) in the test with Cryptococcus neoformans [1]; 45 µg/mL (≈ 103 µM) against Candida albicans; 40 µg/mL (≈ 92 µM) against Fusarium oxysporum [2]; 40 µg/mL (≈ 92 µM) with Aspergillus flavus [3]; 42.5 µg/mL (≈ 97.7 µM) with Aspergillus niger [4].

On to `O=C(c1ccccc1)N1CCC(n2cc(-c3noc(-c4ccc(Cl)cc4)n3)nn2)CC1`, for which the MIC in the test on Cryptococcus neoformans [1] is 100 µg/mL (≈ 230 µM); with Candida albicans, 75 µg/mL (≈ 172 µM); against Fusarium oxysporum [2], 85 µg/mL (≈ 195 µM); in the test on Aspergillus flavus [3], 65 µg/mL (≈ 149 µM). Further, in the test on Aspergillus niger [6], the result was inactive.

With `CC(C)(C)OC(=O)N1CCC(n2cc(-c3noc(-c4ccccc4)n3)nn2)CC1`, the MIC in the test on Cryptococcus neoformans [1] is 120 µg/mL (≈ 303 µM); with Candida albicans it was 80 µg/mL (≈ 202 µM); against Aspergillus flavus [3], 85 µg/mL (≈ 214 µM); in the test with Aspergillus niger [4], 100 µg/mL (≈ 252 µM). For the same compound, the result in the test with Fusarium oxysporum [8] was inactive.

For orientation: MIC means the smallest concentration in the dilution series that meets the test's criterion for growth inhibition. High values mean a less susceptible organism, low ones a more susceptible organism.

(Values after ChEMBL document CHEMBL1759954, “Synthesis of some novel 3-(1-(1-substitutedpiperidin-4-yl)-1H-1,2,3-triazol-4-yl)-5-substituted phenyl-1,2,4-oxadiazoles as antifungal agents” (2011).)
